Key:
[1] = biological target: T1, Prostaglandin G/H synthase 1 (Homo sapiens, UniProt P23219); test: Inhibition of human Prostaglandin G/H synthase 1 at 1 ug/mL expressed as mean percent inhibition of control PGE-2 production
Procedure, shortened: (§1)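 Human COX-1 and COX-2 genes expressed in a baculovirus system; microsomes prepared from High Five insect cells and used as the enzyme source. Activity read as PGE2 production. Each dose run in duplicate wells within each experiment, and values given as mean percent inhibition of control PGE2.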

[2] = biological target: T1, Prostaglandin G/H synthase 1; test: Inhibition of human Prostaglandin G/H synthase 1 at 10 ug/mL expressed as mean percent inhibition of control PGE-2 production; procedure, shortened: as §1
[3] = biological target: T1, Prostaglandin G/H synthase 1; test: Inhibition of human Prostaglandin G/H synthase 1 at 0.1 ug/mL expressed as mean percent inhibition of control PGE-2 production; procedure, shortened: as §1
[4] = biological target: T2, Prostaglandin G/H synthase 2 (Homo sapiens, UniProt P35354); test: Concentration of drug that causes a 50% decrease in the maximal inhibition of Prostaglandin G/H synthase 2 activity as measured by PGE2 production('+' indicates 90-110% inhibition)
T2 sequence (P35354 whole entry): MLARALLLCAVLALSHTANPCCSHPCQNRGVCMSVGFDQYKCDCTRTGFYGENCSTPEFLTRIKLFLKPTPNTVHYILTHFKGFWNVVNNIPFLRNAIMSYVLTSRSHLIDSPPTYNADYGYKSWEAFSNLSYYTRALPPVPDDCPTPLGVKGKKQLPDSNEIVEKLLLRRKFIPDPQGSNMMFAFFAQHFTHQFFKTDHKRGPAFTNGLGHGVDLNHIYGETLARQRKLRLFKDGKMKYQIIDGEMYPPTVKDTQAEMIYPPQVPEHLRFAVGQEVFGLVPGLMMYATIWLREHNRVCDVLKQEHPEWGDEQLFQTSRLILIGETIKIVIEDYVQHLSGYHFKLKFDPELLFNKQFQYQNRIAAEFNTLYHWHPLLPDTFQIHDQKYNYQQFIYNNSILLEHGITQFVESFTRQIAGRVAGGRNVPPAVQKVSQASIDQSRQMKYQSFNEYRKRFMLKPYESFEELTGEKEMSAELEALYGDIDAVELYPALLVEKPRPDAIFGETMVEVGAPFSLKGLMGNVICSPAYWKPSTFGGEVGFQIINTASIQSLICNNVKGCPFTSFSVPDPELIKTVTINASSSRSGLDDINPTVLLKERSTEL

[5] = biological target: T1, Prostaglandin G/H synthase 1; test: Concentration of drug that causes a 50% decrease in the maximal inhibition of Prostaglandin G/H synthase 1 activity as measured by PGE2 production('+' indicates 90-110% inhibition); procedure, shortened: as §1

T1 sequence (P23219 whole entry): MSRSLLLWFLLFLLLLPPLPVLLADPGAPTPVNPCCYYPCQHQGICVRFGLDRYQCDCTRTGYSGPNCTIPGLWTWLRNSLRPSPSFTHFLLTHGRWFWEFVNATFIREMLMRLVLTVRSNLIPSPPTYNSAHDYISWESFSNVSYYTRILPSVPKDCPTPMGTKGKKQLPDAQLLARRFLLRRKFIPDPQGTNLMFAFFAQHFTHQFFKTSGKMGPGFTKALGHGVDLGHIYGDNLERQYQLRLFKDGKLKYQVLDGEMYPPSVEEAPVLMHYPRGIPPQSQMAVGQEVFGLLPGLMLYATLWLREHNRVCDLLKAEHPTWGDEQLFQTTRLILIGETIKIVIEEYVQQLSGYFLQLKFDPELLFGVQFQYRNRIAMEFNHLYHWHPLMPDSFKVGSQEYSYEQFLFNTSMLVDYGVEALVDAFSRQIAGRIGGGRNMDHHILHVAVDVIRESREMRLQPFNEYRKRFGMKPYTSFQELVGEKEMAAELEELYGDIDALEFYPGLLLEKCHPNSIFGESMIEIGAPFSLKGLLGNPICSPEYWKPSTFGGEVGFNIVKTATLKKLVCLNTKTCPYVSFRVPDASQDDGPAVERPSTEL

inhibition [1] [%] | inhibition [2] [%] | inhibition [3] [%] | IC50 [4] [nM] | IC50 [5] [nM] | Structure (SMILES)
72 | 90 | 40 |  |  | Cc1ccc2c(c1)/C(=C(\O)Nc1ccccc1)C(=O)N(C)C2=O
65 | 100 | 24 |  |  | O=C(Nc1ccc(Cl)cc1Cl)C1=C(O)N(C2CC2)S(=O)(=O)c2ccc(Cl)cc21
62 | 73 | 22 |  |  | Cc1ccc2c(c1)/C(=C(\O)Nc1ccccn1)C(=O)N(C)C2=O
73 | 97 | 22 |  |  | CN1C(O)=C(C(=O)Nc2ccc(F)cc2F)c2cc(F)ccc2S1(=O)=O
15 | 3 | -8 |  |  | COc1ccc2c(c1)S(=O)(=O)N(C)C(C(=O)Nc1ccccc1)=C2O
96 | 100 | 78 |  |  | Cc1cc2c(s1)S(=O)(=O)N(C)C(C(=O)Nc1ccccc1F)=C2O
29 | 45 | 18 |  |  | Cc1ccc2c(c1)S(=O)(=O)N(C)C(C(=O)Nc1ccccn1)=C2O
100 | 100 | 94 | 8 | 41 | CN1C(O)=C(C(=O)Nc2ccccc2Cl)c2cc(Cl)ccc2S1(=O)=O
28 | 28 | 2 |  |  | Cc1ccc2c(c1)S(=O)(=O)N(C)C(C(=O)Nc1ccccc1)=C2O
100 | 100 | 79 |  |  | Cc1ccc2c(c1)/C(=C(\O)Nc1ccc(Cl)cc1Cl)C(=O)N(C)C2=O
20 | 30 | 12 |  |  | Cc1cnc(NC(=O)C2=C(O)c3cc(Cl)ccc3SC2C)s1 (stereo not drawn)
13 | 14 | 9 |  |  | COc1ccc2c(c1)C(O)=C(C(=O)Nc1ccc(Cl)cc1)N(C)S2(=O)=O
17 | 76 | 0 |  |  | O=C(Nc1cccc(Cl)c1)C1=C(O)c2cc(Cl)ccc2[S+]([O-])C1 (stereo not drawn)
31 | 69 | 8 |  |  | Cc1ccc2c(c1)S(=O)(=O)N(C)C(C(=O)Nc1ncc(C)s1)=C2O
100 | 100 | 57 |  |  | CN1C(O)=C(C(=O)Nc2ccc(Cl)cc2)c2cc3ccccc3cc2S1(=O)=O
64 | 94 | -10 |  |  | O=C(Nc1cccc(Cl)c1)C1=C(O)c2cc(Cl)ccc2S(=O)(=O)C1

inhibition [1] [%] | inhibition [2] [%] | inhibition [3] [%] | IC50 [4] [nM] | IC50 [5] [nM] | Structure (SMILES)
76 | 98 | 18 |  |  | CN1C(O)=C(C(=O)Nc2nccs2)c2cc(Cl)ccc2S1(=O)=O
80 | 95 | 16 |  |  | CN1C(C(=O)Nc2nccs2)=C(O)c2c(c3cc(Cl)ccc3n2C)S1(=O)=O
23 | 79 | 6 |  |  | COc1ccc2c(c1)c1c(n2C)C(O)=C(C(=O)Nc2ccccc2)N(C)S1(=O)=O
100 | 93 | 69 |  |  | CN1C(C(=O)Nc2ccccn2)=C(O)c2sc3cc(Cl)ccc3c2S1(=O)=O
96 | 100 | 32 |  |  | CN1C(O)=C(C(=O)Nc2ccccc2Cl)c2cc(F)ccc2S1(=O)=O
94 | 100 | 40 |  |  | CN1C(O)=C(C(=O)Nc2ccc(Cl)cc2Cl)c2cc(F)ccc2S1(=O)=O
80 | 98 | 40 |  |  | Cc1cc2c(s1)C(C(=O)Nc1ccc(Cl)cc1)=C(O)N(C)S2(=O)=O
-2 | 38 | -2 |  |  | O=C(Nc1cccc(Cl)c1)C1=C(O)c2ccccc2[S+]([O-])C1 (stereo not drawn)
44 | 95 | 23 |  |  | Cc1cnc(NC(=O)C2=C(O)N(C)S(=O)(=O)c3ccc(Cl)cc32)s1
-8 | -1 | -1 |  |  | Cc1ccc2c(c1)C(O)=C(C(=O)Nc1ccccc1)N(C)S2(=O)=O
57 | 91 | 32 |  |  | CN1C(O)=C(C(=O)Nc2ccc(Cl)cc2Cl)c2sc(Cl)cc2S1(=O)=O
97 | 100 | 28 |  |  | CN1C(O)=C(C(=O)Nc2ccccc2Cl)c2cc(Cl)c(Cl)cc2S1(=O)=O
41 | 45 | 7 |  |  | CN1C(O)=C(C(=O)Nc2ccccn2)c2ccc(Cl)cc2S1(=O)=O
26 | 62 | 11 |  |  | Cc1cnc(NC(=O)C2=C(O)c3cc(Cl)ccc3S(=O)(=O)N2C)s1
14 | 24 | 0 |  |  | Cc1ccc2c(c1)C(O)=C(C(=O)Nc1ncc(C)s1)N(C)S2(=O)=O

The remaining lines, values behind:

Structure (SMILES) | inhibition [1] [%] | inhibition [2] [%] | inhibition [3] [%] | IC50 [4] [nM] | IC50 [5] [nM]
CN1C(O)=C(C(=O)Nc2ccccc2)c2ccccc2S1(=O)=O | 92 | 100 | 65 |  | 
Cc1cnc(NC(=O)C2=C(O)c3sc(C)cc3S(=O)(=O)N2C)s1 | 68 | 93 | 31 |  | 
CCCc1csc(NC(=O)C2=C(O)c3ccccc3S(=O)(=O)N2C)n1 | 1 | 44 | -3 |  | 
Cc1cc2c(o1)C(O)=C(C(=O)Nc1ncc(C)s1)N(C)S2(=O)=O | -7 | 1 | -8 |  | 
CN1C(C(=O)Nc2nccs2)=C(O)c2ccc3ccccc3c2S1(=O)=O | 100 | 100 | 75 |  | 
Cc1nc(NC(=O)C2=C(O)c3ccccc3S(=O)(=O)N2C)sc1C | 22 | 66 | 1 |  | 
O=C(Nc1ccccn1)C1=C(O)c2ccccc2SC1 | 34 | 83 | -1 |  | 
COc1ccc2c(c1)S(=O)(=O)N(C)C(C(=O)Nc1ccccn1)=C2O | 9 | 44 | -2 |  | 
CN1C(C(=O)Nc2ccccn2)=C(O)c2ccc3ccccc3c2S1(=O)=O | 78 | 100 | 29 |  | 
O=C(Nc1ccccn1)C1=C(O)c2cc(Cl)ccc2SC1 | 58 | 92 | 27 |  | 
CN1C(O)=C(C(=O)Nc2ccccc2)c2c(ccc3ccccc23)S1(=O)=O | 54 | 72 | 18 |  | 
CN1C(C(=O)Nc2ccccn2)=C(O)c2ccc(F)cc2S1(=O)=O | 26 | 74 | 3 |  | 
O=C(Nc1cccc(Cl)c1)C1=C(O)c2ccccc2S(=O)(=O)C1 | 41 | 84 | 6 |  | 
Cc1nnc(NC(=O)C2=C(O)c3ccccc3S(=O)(=O)N2C)s1 | 18 | 2 | 0 |  | 
Cc1cc(NC(=O)C2=C(O)c3ccccc3S(=O)(=O)N2C)no1 | 7 | 10 | -2 |  | 
CN1C(O)=C(C(=O)Nc2nccs2)c2c(ccc3ccccc23)S1(=O)=O | 57 | 93 | 24 |  | 
CN1C(O)=C(C(=O)Nc2nccs2)c2cc3ccccc3cc2S1(=O)=O | 11 | 64 | -3 |  | 
CC1Sc2ccc(Cl)cc2C(O)=C1C(=O)Nc1ccccn1 (stereo not drawn) | 25 | 30 | 14 |  | 
Cc1cnc(NC(=O)C2=C(O)c3cc(Cl)ccc3SC2)s1 | 21 | 18 | 11 |  | 
CN1C(C(=O)Nc2ccccn2)=C(O)c2c(c3ccccc3n2C)S1(=O)=O | 14 | 90 | 0 |  | 
CN1C(C(=O)Nc2ncc(-c3ccccc3)s2)=C(O)c2ccccc2S1(=O)=O | 55 | 97 | 6 |  | 
CN1C(C(=O)Nc2ccccc2)=C(O)c2c(c3ccccc3n2C)S1(=O)=O | 31 | 93 | 9 |  | 
COc1ccc2c(c1)S(=O)(=O)N(C)C(C(=O)Nc1ncc(C)s1)=C2O | 16 | 50 | 6 |  | 
CN1C(C(=O)Nc2nc(C(F)(F)F)cs2)=C(O)c2ccccc2S1(=O)=O | 19 | 72 | 8 |  | 
Cc1cnc(NC(=O)C2=C(O)c3c(c4ccccc4n3C)S(=O)(=O)N2C)s1 | 32 | 97 | 1 |  | 
CN1C(C(=O)Nc2ccccc2)=C(O)c2ccc3ccccc3c2S1(=O)=O | 64 | 88 | 4 |  | 

From ChEMBL document CHEMBL1129978, “Effect of structural modification of enol-carboxamide-type nonsteroidal antiinflammatory drugs on COX-2/COX-1 selectivity” (J Med Chem, 1997)
